Measurements: ChEMBL document CHEMBL1126048, “Synthesis and pharmacological investigation of the enantiomers of muscarone and allomuscarone” (J Med Chem, 1992)

What was measured:
Cavia porcellus [1] = species on record: Cavia porcellus; experiment: In vitro potency against muscarinic preparation from guinea pig atria.; assay type: functional
In short: (§1)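 Isolated tissues: guinea pig atria, ileum and trachea, and rat jejunum and bladder. Agonist concentration–response curves were run, with potency expressed as −log EC50. Values are means ± SEM of six to nine experiments.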

Cavia porcellus [2] = species on record: Cavia porcellus; experiment: In vitro potency against muscarinic preparation from guinea pig ileum.; assay type: functional; in short: as §1
[3] = biological target: T1, Muscarinic acetylcholine receptor M1 (Rattus norvegicus) (UniProt P08482); details: Cerebral cortex
T1 sequence (whole entry): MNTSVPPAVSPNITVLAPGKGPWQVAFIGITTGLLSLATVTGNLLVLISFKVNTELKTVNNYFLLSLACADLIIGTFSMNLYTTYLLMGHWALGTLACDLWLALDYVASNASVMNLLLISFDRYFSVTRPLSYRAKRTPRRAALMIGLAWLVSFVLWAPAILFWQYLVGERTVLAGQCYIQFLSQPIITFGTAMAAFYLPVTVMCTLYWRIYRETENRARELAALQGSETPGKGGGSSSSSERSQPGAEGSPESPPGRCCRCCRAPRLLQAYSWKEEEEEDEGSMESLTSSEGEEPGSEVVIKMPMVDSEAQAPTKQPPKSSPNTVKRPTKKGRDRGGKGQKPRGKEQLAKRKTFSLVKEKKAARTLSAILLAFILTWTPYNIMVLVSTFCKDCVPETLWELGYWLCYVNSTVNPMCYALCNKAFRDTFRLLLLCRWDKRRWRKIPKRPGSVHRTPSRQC

Rattus norvegicus [4] = species on record: Rattus norvegicus; experiment: Hill coefficient for affinity to M1 muscarinic receptor of rat cerebral cortex
Rattus norvegicus [5] = species on record: Rattus norvegicus; experiment: Hill coefficient for affinity to M2 muscarinic receptor of rat cerebral cortex
Rattus norvegicus [6] = species on record: Rattus norvegicus; experiment: Hill coefficient for affinity to M3 muscarinic receptor of rat cerebral cortex
Rattus norvegicus [7] = species on record: Rattus norvegicus; experiment: In vitro potency against muscarinic preparation from rat jejunum; assay type: functional; in short: as §1
Cavia porcellus [8] = species on record: Cavia porcellus; experiment: In vitro potency against muscarinic preparation from guinea pig ileum; assay type: functional; in short: as §1
Cavia porcellus [9] = species on record: Cavia porcellus; experiment: In vitro potency against muscarinic preparation from guinea pig trachea; assay type: functional; in short: as §1
Cavia porcellus [10] = species on record: Cavia porcellus; experiment: In vitro potency against muscarinic preparation from guinea pig atria; assay type: functional; in short: as §1
Rattus norvegicus [11] = species on record: Rattus norvegicus; experiment: In vitro potency against muscarinic preparation from rat bladder.; assay type: functional; in short: as §1
Cavia porcellus [12] = species on record: Cavia porcellus; experiment: In vitro potency against muscarinic preparation from guinea pig trachea.; assay type: functional; in short: as §1
Rattus norvegicus [13] = species on record: Rattus norvegicus; experiment: In vitro potency against muscarinic preparation from rat jejunum.; assay type: functional; in short: as §1
[14] = biological target: T1, Muscarinic acetylcholine receptor M1 (Rattus norvegicus); details: Cerebral cortex; remark: listed apart in the source

| Compound | EC50 (Cavia porcellus [1]) | EC50 (Cavia porcellus [2]) | nH [3] | nH (Rattus norvegicus [4]) | nH (Rattus norvegicus [5]) | nH (Rattus norvegicus [6]) | EC50 (Rattus norvegicus [7]) | EC50 (Cavia porcellus [8]) | EC50 (Cavia porcellus [9]) | EC50 (Cavia porcellus [10]) | EC50 (Rattus norvegicus [11]) | EC50 (Cavia porcellus [12]) | EC50 (Rattus norvegicus [13]) | nH [14] |
| --- | --- | --- | --- | --- | --- | --- | --- | --- | --- | --- | --- | --- | --- | --- |
| C[C@@H]1O[C@H](C[N+](C)(C)C)C[C@H]1O | 20.4 nM | 7.41 nM | 1 |  |  |  |  |  |  |  |  |  |  |  |
| C[C@@H]1O[C@H](C[N+](C)(C)C)CC1=O.[I-] |  |  |  | 0.79 | 0.58 | 0.78 | 7.41 nM | 0.794 nM | 1.12 nM | 1.2 nM |  |  |  |  |
| C[C@H]1O[C@@H](C[N+](C)(C)C)CC1=O.[I-] | 501 nM | 302 nM |  | 1 | 0.6 | 1 |  |  |  |  | 3550 nM | 490 nM |  |  |
| C[C@H]1O[C@H](C[N+](C)(C)C)CC1=O.[I-] | 229 nM | 148 nM |  | 0.89 | 0.63 | 0.9 |  |  |  |  | 2000 nM |  | 661 nM |  |
| C[C@H]1O[C@@H](C[N+](C)(C)C)C[C@@H]1O | 6760 nM | 2400 nM |  |  |  |  |  |  |  |  |  |  |  | 0.76 |
| C[C@@H]1O[C@@H](C[N+](C)(C)C)CC1=O.[I-] | 5.13 nM | 3.47 nM |  | 0.74 | 0.58 | 0.92 |  |  |  |  | 105 nM |  | 20.4 nM |  |
